Data taken from paper PMC5656813 (Arthritis & Rheumatology (Hoboken, N.j.), 2017).

System: RA patients
Experiment: Study 1, treatment‐emergent adverse events
Assay type: in vivo, human
Conditions: for treatment-related TEAE: Abdominal discomfort / treatment-related TEAE: Abdominal pain, upper / treatment-related TEAE: Aspartate aminotransferase increased / treatment-related TEAE: Blood amylase increased / treatment-related TEAE: Blood and lymphatic system disorders / treatment-related TEAE: Blood triglycerides increased / treatment-related TEAE: Cystitis, noninfectious / treatment-related TEAE: Duodenogastric reflux / treatment-related TEAE: Ear and labyrinth disorders / treatment-related TEAE: Gastrointestinal disorders / treatment-related TEAE: Gastrointestinal pain / treatment-related TEAE: General disorders and administration site reactions / treatment-related TEAE: Gingival bleeding / treatment-related TEAE: Infections and infestations / treatment-related TEAE: Laboratory findings / treatment-related TEAE: Lipase increased / treatment-related TEAE: Musculoskeletal and connective tissue disorders / treatment-related TEAE: Nervous system disorders / treatment-related TEAE: Renal and urinary disorders: study 1
How it was run: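 Both double-blind, placebo-controlled trials in RA patients on stable MTX. Oral capsules daily for 4 weeks, with 7–10-day follow-up: 200 mg once daily or 100 mg twice daily (study 1); 30, 75, 150 or 300 mg once daily (study 2). At every visit: AEs, vital signs, hematology, serum biochemistry, coagulation and urinalysis. EKG at baseline and follow-up, plus week 4 in study 1. Safety population, descriptive treatment-emergent AE summaries.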

In the case of `O=C(Nc1nc2cccc(-c3ccc(CN4CCS(=O)(=O)CC4)cc3)n2n1)C1CC1` [Filgotinib], the “treatment-related TEAE: Abdominal discomfort” value (100 mg twice daily) is reported as 1 (8.3) number (%) of patients, the “treatment-related TEAE: Abdominal pain, upper” value (100 mg twice daily) is reported as 0 number (%) of patients and the “treatment-related TEAE: Aspartate aminotransferase increased” value (100 mg twice daily) is reported as 0 number (%) of patients. For the same compound, the “treatment-related TEAE: Blood amylase increased” value (100 mg twice daily) was 0 number (%) of patients, the “treatment-related TEAE: Blood and lymphatic system disorders” value (100 mg twice daily) was 0 number (%) of patients and the “treatment-related TEAE: Blood triglycerides increased” value (100 mg twice daily) was 0 number (%) of patients. For the same compound, the “treatment-related TEAE: Cystitis, noninfectious” value (100 mg twice daily) was 0 number (%) of patients, the “treatment-related TEAE: Duodenogastric reflux” value (100 mg twice daily) was 0 number (%) of patients and the “treatment-related TEAE: Ear and labyrinth disorders” value (100 mg twice daily) was 0 number (%) of patients. For the same compound, the “treatment-related TEAE: Gastrointestinal disorders” value (100 mg twice daily) was 2 (16.7) number (%) of patients, the “treatment-related TEAE: Gastrointestinal pain” value (100 mg twice daily) was 0 number (%) of patients and the “treatment-related TEAE: General disorders and administration site reactions” value (100 mg twice daily) was 0 number (%) of patients. For the same compound, the “treatment-related TEAE: Gingival bleeding” value (100 mg twice daily) was 0 number (%) of patients, the “treatment-related TEAE: Infections and infestations” value (100 mg twice daily) was 0 number (%) of patients and the “treatment-related TEAE: Laboratory findings” value (100 mg twice daily) was 1 (8.3) number (%) of patients. The “treatment-related TEAE: Lipase increased” value (100 mg twice daily) was 1 (8.3) number (%) of patients, the “treatment-related TEAE: Musculoskeletal and connective tissue disorders” value (100 mg twice daily) was 0 number (%) of patients and the “treatment-related TEAE: Nervous system disorders” value (100 mg twice daily) was 1 (8.3) number (%) of patients. The “treatment-related TEAE: Renal and urinary disorders” value (100 mg twice daily) was 0 number (%) of patients, the “treatment-related TEAE: Abdominal discomfort” value (200 mg once daily) was 0 number (%) of patients and the “treatment-related TEAE: Abdominal pain, upper” value (200 mg once daily) was 1 (8.3) number (%) of patients. The “treatment-related TEAE: Aspartate aminotransferase increased” value (200 mg once daily) was 0 number (%) of patients, the “treatment-related TEAE: Blood amylase increased” value (200 mg once daily) was 0 number (%) of patients and the “treatment-related TEAE: Blood and lymphatic system disorders” value (200 mg once daily) was 0 number (%) of patients. For the same compound, the “treatment-related TEAE: Blood triglycerides increased” value (200 mg once daily) was 0 number (%) of patients, the “treatment-related TEAE: Cystitis, noninfectious” value (200 mg once daily) was 0 number (%) of patients and the “treatment-related TEAE: Duodenogastric reflux” value (200 mg once daily) was 0 number (%) of patients. For the same compound, the “treatment-related TEAE: Ear and labyrinth disorders” value (200 mg once daily) was 0 number (%) of patients, the “treatment-related TEAE: Gastrointestinal disorders” value (200 mg once daily) was 2 (16.7) number (%) of patients and the “treatment-related TEAE: Gastrointestinal pain” value (200 mg once daily) was 0 number (%) of patients. For the same compound, the “treatment-related TEAE: General disorders and administration site reactions” value (200 mg once daily) was 0 number (%) of patients, the “treatment-related TEAE: Gingival bleeding” value (200 mg once daily) was 0 number (%) of patients and the “treatment-related TEAE: Infections and infestations” value (200 mg once daily) was 0 number (%) of patients. The “treatment-related TEAE: Laboratory findings” value (200 mg once daily) was 0 number (%) of patients, the “treatment-related TEAE: Lipase increased” value (200 mg once daily) was 0 number (%) of patients and the “treatment-related TEAE: Musculoskeletal and connective tissue disorders” value (200 mg once daily) was 0 number (%) of patients. The “treatment-related TEAE: Nervous system disorders” value (200 mg once daily) was 1 (8.3) number (%) of patients, the “treatment-related TEAE: Renal and urinary disorders” value (200 mg once daily) was 0 number (%) of patients and the overall tolerability (studies 1 and 2) was “generally well tolerated”.
